ChEMBL document CHEMBL3259617, “Design, synthesis, and biological evaluation of (e)-3,4-dihydroxystyryl aralkyl sulfones and sulfoxides as novel multifunctional neuroprotective agents” (J Med Chem, 2014)
Active and inactive are the calls of the source. The rule behind the calls is not given here.

Assays:
PC-12 [1] = test: Neuroprotective activity against H2O2-induced damage in rat PC12 cells assessed as cell viability at 2.5 uM preincubated for 3 hrs followed by H2O2 challenge measured after 5 hrs by MTT assay; format: functional, cell-based
Outline: (§1)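 PC12 cells in high-glucose DMEM with 10% FBS, 5% horse serum and antibiotics, 37 °C, 5% CO₂, seeded at 4 × 10⁵ cells mL⁻¹. Pretreated 3 h with compounds (DMSO, diluted in medium), then challenged with H₂O₂ at final 500 μM for 5 h. MTT absorbance at 570 nm; viability relative to untreated cells (100%); mean ± SD, n = 3.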

[2] = Cytotoxicity against mouse BV2 cells assessed as cell viability by MTT assay; format: cell-based, BV-2; parameters: concentration or dose not given beside the values; details: read-out: Activity
[3] = Permeability of the compound at 5 mg/mL after 18 hrs by PAMPA; format: physicochemical; details: read-out: permeability
PC-12 [4] = test: Neuroprotective activity against H2O2-induced damage in rat PC12 cells assessed as cell viability at 5 uM preincubated for 3 hrs followed by H2O2 challenge measured after 5 hrs by MTT assay; format: functional, cell-based; outline: as §1
[5] = Antineuroinflammatory activity in mouse BV2 cells assessed as inhibition of LPS-induced nitric oxide production preincubated for 3 hrs followed by LPS challenge measured after 24 hrs by Griess assay; format: functional, cell-based; details: BV-2
Outline: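 BV2 microglia grown in high-glucose DMEM with 10% FBS and penicillin/streptomycin, 5% CO₂, 37 °C. Seeded at 4 × 10⁵ cells mL⁻¹. Compounds in DMSO, diluted in medium, added for 3 h before LPS (final 100 nM). Nitrite in medium read with an NO assay kit at 540 nm after 24 h. Inhibition calculated against the LPS-only and normal controls. IC50 obtained by linear regression.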

PC-12 [6] = test: Neuroprotective activity against 6-OHDA-induced damage in rat PC12 cells assessed as cell viability at 40 uM preincubated for 3 hrs followed by 6-OHDA challenge measured after 48 hrs by MTT assay; format: functional, cell-based
Outline: (§2)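 PC12 cells grown in high-glucose DMEM with 10% FBS, 5% horse serum and penicillin/streptomycin, 5% CO₂, 37 °C. Seeded at 4 × 10⁵ cells mL⁻¹. Compounds (DMSO stock diluted in medium) applied for 3 h, then 6-OHDA at final 400 μM for 48 h. MTT read at 570 nm; viability given as % of untreated cells; mean ± SD, n = 3.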

[7] = tested on: Radical scavenging activity; test: Antioxidant activity assessed as DPPH free radical scavenging effect after 30 mins by spectrophotometric analysis; format: functional
Outline: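 Compounds and DPPH both in ethanol; equal volumes of test solution and 0.2 mM DPPH solution mixed; control was ethanol plus DPPH. Tested over 1−50 μM. Inhibition % = (A₀ − A_c)/A₀ × 100; IC50 by linear regression. Triplicate wells, three independent runs; vitamin C as reference.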

PC-12 [8] = test: Neuroprotective activity against 6-OHDA-induced damage in rat PC12 cells assessed as cell viability at 5 to 10 uM preincubated for 3 hrs followed by 6-OHDA challenge measured after 48 hrs by MTT assay; format: functional, cell-based; outline: as §2

Row | SMILES | Activity (PC-12 [1]) | viability [2] | Papp at 18 h, 5 mg/mL [3] | Activity (PC-12 [4]) | IC50 [5] | Activity (PC-12 [6]) | IC50 [7] | Activity (PC-12 [8])
1 | CC(C)(C)c1ccc(CS(=O)(=O)/C=C/c2ccc(O)c(O)c2)cc1 | Active | > 90% | 4.7 ×10⁻⁶ cm/s | Active | 12.6 µM | inactive | 9.5 µM | 
2 | O=S(=O)(/C=C/c1ccc(O)c(O)c1)CCCc1ccccc1 | Active | > 90% | 4.1 ×10⁻⁶ cm/s | Active | 10.5 µM | Active | 9.9 µM | 
3 | [O-][S+](/C=C/c1ccc(O)c(O)c1)Cc1ccc(Cl)cc1 (stereo unspecified) |  | > 90% | 4.1 ×10⁻⁶ cm/s | Active | 14 µM | Active | 8.1 µM | 
4 | [O-][S+](/C=C/c1ccc(O)c(O)c1)CCCc1ccccc1 (stereo unspecified) |  | > 90% | 9.1 ×10⁻⁶ cm/s | Active | 28.6 µM | Active | 14.4 µM | 
5 | O=S(=O)(/C=C/c1ccc(O)c(O)c1)Cc1ccc(Cl)cc1 |  | > 90% | 3.3 ×10⁻⁶ cm/s | Active | 11.7 µM | Active | 8.8 µM | 
6 | [O-][S+](/C=C/c1ccc(O)c(O)c1)Cc1ccc(C(F)(F)F)cc1 (stereo unspecified) |  | > 90% | 4.2 ×10⁻⁶ cm/s | Active | 15.5 µM | Active | 7.8 µM | 
7 | O=C(/C=C/c1ccc(O)c(O)c1)OCCc1ccccc1 | Active |  |  | Active |  | Active |  | Active
8 | [O-][S+](/C=C/c1ccc(O)c(O)c1)CCCCc1ccccc1 (stereo unspecified) |  | > 90% | 4.5 ×10⁻⁶ cm/s |  | 36.8 µM | Active | 16.2 µM | 
9 | COc1ccc(CS(=O)(=O)/C=C/c2ccc(O)c(O)c2)cc1 |  | > 90% | 6.4 ×10⁻⁶ cm/s | Active | 11.9 µM | Active | 9.1 µM | 
10 | O=S(=O)(/C=C/c1ccc(O)c(O)c1)CCc1ccccc1 |  | > 90% | 5.7 ×10⁻⁶ cm/s | Active | 30.6 µM | Active | 10.5 µM | 
11 | CC(C)(C)c1ccc(C[S+]([O-])/C=C/c2ccc(O)c(O)c2)cc1 (stereo unspecified) |  | > 90% | 5.8 ×10⁻⁶ cm/s | Active | 9.3 µM | inactive | 9.9 µM | 
12 | O=S(=O)(/C=C/c1ccc(O)c(O)c1)Cc1ccc(C(F)(F)F)cc1 |  | > 90% | 4.3 ×10⁻⁶ cm/s | Active | 15.9 µM | Active | 5.8 µM | Active
13 | O=S(=O)(/C=C/c1ccc(O)c(O)c1)CCCCc1ccccc1 |  | > 90% | 4.1 ×10⁻⁶ cm/s |  | 19.8 µM | Active | 17.2 µM | 
14 | O=S(=O)(/C=C/c1ccc(O)c(O)c1)Cc1ccccc1 |  | > 90% | 10.1 ×10⁻⁶ cm/s | Active | 11.6 µM | Active | 8.1 µM | 
15 | [O-][S+](/C=C/c1ccc(O)c(O)c1)CCc1ccccc1 (stereo unspecified) |  | > 90% | 5 ×10⁻⁶ cm/s |  | 42.6 µM | Active | 11.6 µM | Active
16 | COc1ccc(C[S+]([O-])/C=C/c2ccc(O)c(O)c2)cc1 (stereo unspecified) |  | > 90% | 4.3 ×10⁻⁶ cm/s | Active | 33 µM | Active | 11.5 µM | 
17 | [O-][S+](/C=C/c1ccc(O)c(O)c1)Cc1ccccc1 (stereo unspecified) |  | > 90% | 4.9 ×10⁻⁶ cm/s | Active | 50.3 µM | Active | 14.7 µM | 
